21 compounds from ChEMBL document CHEMBL5252639, “Exploration of cytotoxic potential and tubulin polymerization inhibition activity of cis-stilbene-1,2,3-triazole congeners” (RSC Med Chem, 2023) can be followed below.

pIC50: −log10 of the molar value.

For one test, the system named is B16-F10. The test is described as follows: Cytotoxicity against mouse B16-F10 cells assessed as inhibition of cell growth measured for 24 hrs by MTT assay. The class given is functional, cell-based. The note with it: B16-F10, 24 h. An outline of the steps: (§1)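 Cells were kept at 37 °C with 5% CO2 in suitable medium with 10% FBS and 1% antibiotic-antimycotic, and passaged at 80-90% confluency using 0.25% trypsin/1 mM EDTA. They were seeded at 1×10^3–4×10^3 cells/well and attached overnight. Compounds came from 10 mM DMSO stocks diluted in medium and were applied for 24 h. MTT (0.5 mg/mL) was added for 4 h at 37 °C, formazan was dissolved in DMSO, and absorbance was read at 570 nm.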
Background: Tetrazolium assays rely on reduction of a dye to a coloured formazan, in cell work by metabolically active cells.

In test [1] the test system is HCT-116. The test is described as follows: Cytotoxicity against human HCT-116 cells assessed as inhibition of cell growth measured for 24 hrs by MTT assay. The conditions noted are these: HCT-116, 24 h. The class given is functional, cell-based. An outline of the steps: as §1
Another test concerns BT-474. The test is described as follows: Cytotoxicity against human BT-474 cells assessed as inhibition of cell growth measured for 24 hrs by MTT assay. The note with it: BT-474, 24 h. The class given is functional, cell-based. An outline of the steps:
as §1

For a further test, the system named is A549. The test is described as follows: Cytotoxicity against human A549 cells assessed as inhibition of cell growth measured for 24 hrs by MTT assay. The conditions noted are these: A549, 24 h. The class given is functional, cell-based. An outline of the steps:
as §1

Test [2] relates to HCT-116. The test is described as follows: Induction of apoptosis in human HCT-116 cells assessed as late apoptotic cells at 0.55 uM measured after 24 hrs by Annexin V-FITC/propidium iodide staining based flow cytometry (reference value: 0.00%). The class given is functional. A general note: Flow cytometry measures light scatter and fluorescence of single cells or particles in a stream.

The test system of test [3] is HCT-116. The test is described as follows: Induction of apoptosis in human HCT-116 cells assessed as necrotic cells at 0.55 uM measured after 24 hrs by Annexin V-FITC/propidium iodide staining based flow cytometry (reference value: 0.00%). The class given is functional.
Test [4] relates to HCT-116. The test is described as follows: Induction of morphological change in human HCT-116 cells assessed as change in cell shape incubated for 24 hrs by phase contrast microscopic analysis. The class given is functional, cell-based. The note with it: dose 1.62-6.5 µM. Summed up: (§2)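 HCT-116 plated at 1 × 10^6 cells/mL in RPMI + 10% FBS and allowed to adhere 24 h at 37 °C, 5% CO2. […] After 24 h, morphology imaged by phase-contrast microscopy at 20X.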

Test [5] deals with HCT-116. The test is described as follows: Induction of cell cycle arrest in human HCT-116 cells assessed as accumulation of cells at G0/G1 phase at 0.55 uM […] by PI staining based flow cytometry analysis relative to control (reference value: 70.34%). The class given is functional.
Test [6] concerns HCT-116. The test is described as follows: Induction of apoptosis in human HCT-116 cells assessed as horseshoe shaped nuclei measured for 24 hrs by DAPI staining based microscopic analysis. The class given is functional, cell-based. The conditions noted are these: dose 1.62-6.5 µM. An outline of the steps:
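Then PBS wash, 4% paraformaldehyde fixation 30 min, 0.1% Triton X permeabilisation 15 min, 1 µM DAPI 15 min, PBS wash. Imaged by fluorescence microscopy (ex 350/em 460 nm), 20X.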

Test [7] deals with HCT-116. The test is described as follows: Induction of morphological change in human HCT-116 cells assessed as cell rounding incubated for 24 hrs by phase contrast microscopic analysis. The class given is functional, cell-based. The conditions noted are these: dose 1.62-6.5 µM. Summed up:
as §2

For test [8], the system named is HCT-116. The test is described as follows: Induction of cell cycle arrest in human HCT-116 cells assessed as accumulation of cells at G2/M phase at 0.55 uM measured after 24 hrs by PI staining based flow cytometry analysis relative to control (reference value: 15.61%).
The subject of test [9] is HCT-116. The test is described as follows: Induction of apoptosis in human HCT-116 cells assessed as viable cells at 0.55 uM measured after 24 hrs by Annexin V-FITC/propidium iodide staining based flow cytometry (reference value: 99.71%). The class given is functional. The note with it: read-out: Activity.
In test [10] the test system is HCT-116. The test is described as follows: Induction of cell cycle arrest in human HCT-116 cells assessed as accumulation of cells at S phase at 0.55 uM measured after 24 hrs by PI staining based flow cytometry analysis relative to control (reference value: 5.55%).
The test system of test [11] is HCT-116. The test is described as follows: Induction of morphological change in human HCT-116 cells assessed as cell detachment incubated for 24 hrs by phase contrast microscopic analysis. The class given is functional, cell-based. An outline of the steps: as §2
Test [12] has as its system HCT-116. The test is described as follows: Induction of apoptosis in human HCT-116 cells assessed as early apoptotic cells at 0.55 uM measured after 24 hrs by Annexin V-FITC/propidium iodide staining based flow cytometry (reference value: 0.28%). The class given is functional.
For a further test, the target named is Tubulin (Homo sapiens) (UniProt P68371+Q9H4B7+P0DPH7+P68366+Q13509+Q71U36+P04350+Q3ZCM7+P07437+P68363+Q9BQE3+Q6PEY2+Q13885+Q9BVA1+Q9BUF5). The test is described as follows: Inhibition of tubulin polymerization in human HCT-116 cells at 3 uM measured after 1 hr relative to control. The class given is cell-based.

Turning to `COc1ccc(/C=C(/C(=O)OCc2cn(CC(=O)c3ccc(Cl)c(Cl)c3)nn2)c2ccc3c(c2)OCO3)cc1OC`, the negative-log IC50 (pIC50) was 4.38 with B16-F10, under 4.30 in the test on HCT-116 [1], under 4.30 in the test with BT-474 and 4.59 in the test on A549.
Regarding `COc1ccc(/C=C(/C(=O)OCc2cn(CC(=O)c3ccc(Cl)c(Cl)c3)nn2)c2ccc(OC)c(OC)c2)cc1OC`, the negative-log IC50 (pIC50) with B16-F10 is 4.53; with HCT-116 [1], 4.58; in the test on BT-474 it was 4.32; in the test on A549 it was 4.43.
Regarding `COc1ccc(/C=C(/C(=O)OCc2cn(Cc3cc(C)ccc3C)nn2)c2ccc(OC)c(OC)c2)cc1OC`, the pIC50 was 4.39 in the test with B16-F10, 4.30 with HCT-116 [1], 4.70 in the test with BT-474 and under 4.30 in the test with A549.
`COc1ccc(/C=C(/C(=O)OCc2cn(CC(=O)c3ccc(C)cc3)nn2)c2ccc(OC)c(OC)c2)cc1OC`: the pIC50 in the test on B16-F10 is under 4.30; in the test on HCT-116 [1] it was 4.48; in the test on BT-474 it was 4.39; with A549, 4.38.
On the same counts, the results for `COc1ccc(/C=C(/C(=O)OCc2cn(CC(=O)c3ccccc3)nn2)c2ccc(OC)c(OC)c2)cc1OC` are 4.40, 4.63, 4.79 and 4.42.
On the same counts, the results for `COc1ccc(/C=C(/C(=O)OCc2cn(Cc3ccc([N+](=O)[O-])cc3)nn2)c2ccc(OC)c(OC)c2)cc1OC` are 4.76, 4.46, 4.55 and 4.43.
For `COc1cc2c(c(OC)c1OC)-c1ccc(OC)c(=O)cc1[C@@H](NC(C)=O)CC2` [COLCHICINE], the Activity was 61.81% with HCT-116 [2]; 6.78% in the test with HCT-116 [3]; “Dose-Dependent Effect” in the test with HCT-116 [4]; 54.45% with HCT-116 [5]; “Dose-Dependent Effect” in the test with HCT-116 [6]; “Dose-Dependent Effect” with HCT-116 [7]. The Activity was 40.57% in the test on HCT-116 [8], 6.61% in the test on HCT-116 [10], “Dose-Dependent Effect” in the test on HCT-116 [11] and 10.32% in the test with HCT-116 [12]. Also, the pIC50 in the test with HCT-116 [1] is 6.26; in the test on BT-474 it was 4.90; in the test with A549, 6.05. Besides, in the test on HCT-116 [9], the viability at 0.55 µM was determined as 31.1%.
On to `COc1ccc(/C=C(/C(=O)OCc2cn(Cc3ccccc3[N+](=O)[O-])nn2)c2ccc(OC)c(OC)c2)cc1OC`, for which the negative logarithm of the IC50 (pIC50) was 4.40 in the test with B16-F10, 4.42 in the test with HCT-116 [1], 4.39 in the test on BT-474 and 4.39 with A549.
On to `COc1ccc(C(=O)Cn2cc(COC(=O)/C(=C/c3ccc(OC)c(OC)c3)c3ccc4c(c3)OCO4)nn2)cc1`, for which the pIC50 with B16-F10 was 4.42; in the test with HCT-116 [1] it was under 4.30; in the test with BT-474 it was under 4.30; in the test with A549, 4.50.
For the compound `COc1ccc(/C=C(/C(=O)OCc2cn(Cc3ccccc3F)nn2)c2ccc(OC)c(OC)c2)cc1OC`, the pIC50 in the test with B16-F10 was 4.76; with HCT-116 [1] it was 4.65; with BT-474 it was 4.58; in the test on A549, 4.54.
On the same counts, the results for `COc1ccc(/C=C(/C(=O)OCc2cn(Cc3ccccc3)nn2)c2ccc(OC)c(OC)c2)cc1OC` are 4.79, 4.69, 4.83 and 4.49.
For the compound `COc1ccc(C(=O)Cn2cc(COC(=O)/C(=C/c3ccc(OC)c(OC)c3)c3ccc(OC)c(OC)c3)nn2)cc1`, the pIC50 is 4.85 in the test with B16-F10, 4.74 in the test with HCT-116 [1], 4.32 with BT-474 and 4.38 in the test on A549.
The corresponding values for `COc1ccc(/C=C(/C(=O)OCc2cn(Cc3cccc(Cl)c3)nn2)c2ccc(OC)c(OC)c2)cc1OC` are 4.64, 4.67, under 4.30 and under 4.30.
For `CC(=O)O[C@H]1C(=O)[C@@]2(C)[C@H]([C@H](OC(=O)c3ccccc3)[C@]3(O)C[C@H](OC(=O)[C@H](O)[C@@H](NC(=O)c4ccccc4)c4ccccc4)C(C)=C1C3(C)C)[C@]1(OC(C)=O)CO[C@@H]1C[C@@H]2O`, the inhibition at Tubulin (Homo sapiens) came to 49.5%.
With `COc1ccc(/C=C(/C(=O)OCc2cn(Cc3ccc(Br)cc3)nn2)c2ccc(OC)c(OC)c2)cc1OC`, the pIC50 in the test with B16-F10 was 5.82; with HCT-116 [1] it was 4.60; in the test on BT-474, 4.68; with A549, 4.82.
On the same counts, the results for `COc1ccc(/C=C(/C(=O)OCc2cn(CC(=O)c3ccc(Cl)cc3)nn2)c2ccc(OC)c(OC)c2)cc1OC` are under 4.30, 4.50, under 4.30 and 4.41.
On the same counts, the results for `COc1ccc(/C=C(/C(=O)OCc2cn(CC(=O)c3ccccc3)nn2)c2ccc3c(c2)OCO3)cc1OC` are 4.51, under 4.30, under 4.30 and 4.51.
The corresponding values for `COc1ccc(/C=C(/C(=O)OCc2cn(Cc3ccc(F)cc3)nn2)c2ccc(OC)c(OC)c2)cc1OC` are 5.63, 4.67, 4.77 and 4.54.
Consider `COc1ccc(/C=C(/C(=O)OCc2cn(CC(=O)c3ccc(Cl)cc3)nn2)c2ccc3c(c2)OCO3)cc1OC`, for which the negative logarithm of the IC50 (pIC50) in the test with B16-F10 is 4.54; with HCT-116 [1], under 4.30; in the test on BT-474 it was under 4.30; with A549 it was 4.43.
Turning to `COc1ccc(/C=C(/C(=O)OCc2cn(CC(=O)c3ccc(Br)cc3)nn2)c2ccc(OC)c(OC)c2)cc1OC`, the pIC50 with B16-F10 is under 4.30; in the test on HCT-116 [1], 4.45; in the test on BT-474 it was under 4.30; in the test on A549, 4.37.
As for `COc1ccc(/C=C(/C(=O)OCc2cn(Cc3ccc(C)cc3)nn2)c2ccc(OC)c(OC)c2)cc1OC`, the pIC50 was 5.76 with B16-F10, 4.68 in the test with HCT-116 [1], 4.91 in the test with BT-474 and 4.91 in the test on A549.

The term pIC50 denotes −log10 of the IC50, conventionally taken in molar units. One may read the inhibition as the drop in the measured response relative to a control, in per cent. The low end stands for little suppression, the high end for strong suppression.
